Test results published in ChEMBL document CHEMBL3351240, “Antinociceptive properties of physalins from Physalis angulata” (J Nat Prod, 2014).
Calls of active or inactive are those of the source.

Experiments:
[1] = test system: Mus musculus; assay: CNS toxicity in Swiss Webster mouse assessed as reduction in motor performance at 10 mg/kg, ip after 40 mins by open field test; format: organism-based; parameters: dose 10 mg/kg, route intraperitoneal; conditions: in vivo
Outline: (§1)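 Open-field test 40 min after ip dosing: mice placed singly in 40 × 60 × 50 cm box with 12 floor squares; squares crossed with all four paws counted over 3 min; n = 6; one-way ANOVA with Tukey.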

[2] = test system: Mus musculus; assay: CNS toxicity in Swiss Webster mouse assessed as reduction in motor performance at 10 mg/kg, ip after 40 mins by rotarod test; format: organism-based; parameters: dose 10 mg/kg, route intraperitoneal; conditions: in vivo
Outline: (§2)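 Rota-rod test: 3 cm bar at 8 rpm; mice pre-selected 24 h earlier by remaining on bar for two consecutive 120 s periods; placed on rod 40 min after ip dosing; time on bar recorded up to 120 s; n = 6; one-way ANOVA with Tukey.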

[3] = test system: Mus musculus; assay: Antinociceptive activity in Swiss Webster mouse assessed as inhibition of acetic acid-induced abdominal constrictions at 25 to 100 mg/kg, ip dosed 40 mins before acetic acid injection; format: functional, organism-based; conditions: Abdomen
Outline: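 Male Swiss Webster mice dosed ip (5% DMSO in saline vehicle) 40 min before ip acetic acid 0.8% v/v, 10 mL/kg; writhes (abdominal contraction with hind-limb stretching) counted over 0−30 min; mean writhing score, n = 10 per group; ANOVA with Tukey.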

[4] = test system: Mus musculus; assay: Antinociceptive activity in Swiss Webster mouse assessed as inhibition of formalin-induced late phase pain response at 50 mg/kg, ip dosed 40 mins before formalin injection; format: functional, organism-based; parameters: dose 50 mg/kg
Outline: (§3)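 Mice acclimated 30 min in chamber, dosed ip 40 min before sc injection of 20 μL 2.5% formalin into dorsal hind paw; licking time of injected paw scored 0−10 min (early phase) and 10−30 min (late phase); n = 7−10; ANOVA with Tukey.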

[5] = test system: Mus musculus; assay: Antinociceptive activity in Swiss Webster mouse assessed as inhibition of formalin-induced early phase pain response at 50 mg/kg, ip dosed 40 mins before formalin injection; format: functional, organism-based; parameters: dose 50 mg/kg; outline: as §3
[6] = test system: Mus musculus; assay: CNS toxicity in Swiss Webster mouse assessed as effect on motor performance at 100 mg/kg, ip after 40 mins by rotarod test; format: organism-based; parameters: dose 100 mg/kg, route intraperitoneal; conditions: in vivo; outline: as §2
[7] = test system: Mus musculus; assay: CNS toxicity in Swiss Webster mouse assessed as effect on motor performance at 100 mg/kg, ip after 40 mins by open field test; format: organism-based; parameters: dose 100 mg/kg, route intraperitoneal; conditions: in vivo; outline: as §1
[8] = test system: Mus musculus; assay: Antiinflammatory activity in Swiss Webster mouse assessed as reduction in hyperalgesia at 100 mg/kg, ip dosed 40 mins before CFA injection and measured 2 to 6 hrs post CFA stimulus; format: functional, organism-based; parameters: dose 100 mg/kg
Outline: (§4)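 Male Swiss Webster mice (22−28 g) given drug ip in 5% DMSO/saline (dexamethasone in 10% ethanol/saline) 40 min before 20 μL CFA (1 mg/mL heat-killed M. tuberculosis in paraffin oil/mannide monooleate) sc into right hind paw plantar region. Mechanical threshold by von Frey filaments, up−down method, at 2, 4 and 6 h; n = 6; two-way ANOVA with Bonferroni.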

[9] = test system: Mus musculus; assay: Antiinflammatory activity in Swiss Webster mouse assessed as reduction in paw edema at 100 mg/kg, ip dosed 40 mins before CFA injection and measured 2 to 6 hrs post CFA stimulus; format: functional, organism-based; parameters: dose 100 mg/kg
Outline: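 Male Swiss Webster mice, ip pretreatment in 5% DMSO/saline 40 min before intraplantar CFA (20 μL, 1 mg/mL heat-killed M. tuberculosis). Paw volume measured by plethysmometer before and 2, 4, 6 h after CFA; edema expressed as percent increase in paw volume; n = 6 mice/group; two-way ANOVA with Bonferroni.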

[10] = test system: Mus musculus; assay: Antinociceptive activity in Swiss Webster mouse assessed as increase in reaction time at 100 mg/kg, ip measured after 3 hrs by tail flick test; format: functional, organism-based; parameters: dose 100 mg/kg
Outline: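 Mice habituated to restraint cylinder 20 min/day for 5 days; distal 2 cm of tail immersed in 48 ± 0.5 °C water; tail withdrawal latency measured before and after ip dosing (5% DMSO/saline vehicle); 10 s cutoff; n = 6; two-way ANOVA with Bonferroni.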

[11] = test system: Mus musculus; assay: Antinociceptive activity in Swiss Webster mouse assessed as increase in latency time at 100 mg/kg, ip measured after 0.5 to 2 hrs by hot plate test; format: functional, organism-based; parameters: dose 100 mg/kg
Outline: (§5)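 Hot plate held at 55 ± 1 °C; male Swiss Webster mice; reaction time to hind paw licking or jumping recorded before and after ip dosing (vehicle 5% DMSO in saline); data as difference from baseline; 10 s cutoff; n = 6; two-way ANOVA with Bonferroni.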

[12] = test system: Mus musculus; assay: Antinociceptive activity in Swiss Webster mouse assessed as inhibition of formalin-induced late phase pain response at 25 to 100 mg/kg, ip dosed 40 mins before formalin injection; format: functional, organism-based; outline: as §3
[13] = test system: Mus musculus; assay: Antinociceptive activity in Swiss Webster mouse assessed as increase in latency time at 100 mg/kg, ip measured after 0.5 hrs by hot plate test; format: functional, organism-based; parameters: dose 100 mg/kg; outline: as §5
[14] = test system: Mus musculus; assay: Antiinflammatory activity in Swiss Webster mouse assessed as reduction in paw edema at 2 mg/kg, ip dosed 40 mins before CFA injection and measured 2 to 6 hrs post CFA stimulus; format: functional, organism-based; parameters: dose 2 mg/kg
Outline: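 Male Swiss Webster mice given drug ip (dexamethasone in 10% ethanol in saline) 40 min before intraplantar CFA (20 μL). Paw volume by plethysmometer before and after CFA, at 2, 4, 6 h; expressed as percent increase in paw volume. Mean ± SEM, n = 6; two-way ANOVA with Bonferroni.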

[15] = test system: Mus musculus; assay: Antiinflammatory activity in Swiss Webster mouse assessed as reduction in hyperalgesia at 2 mg/kg, ip dosed 40 mins before CFA injection and measured 2 to 6 hrs post CFA stimulus; format: functional, organism-based; parameters: dose 2 mg/kg
Outline: as §4, with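 “ip” for “ip in 5% DMSO/saline”, “ethanol in saline)” for “ethanol/saline)”, “4,” for “4 and”, “h. Mean ± SEM,” for “h;”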

[16] = test system: Mus musculus; assay: Reduction in TNFalpha level in Swiss Webster mouse 2 mg/kg, ip dosed 40 mins before CFA injection and measured 3 hrs post CFA stimulus by ELISA method; format: functional, organism-based; parameters: dose 2 mg/kg; conditions: at 2 mg/kg
Outline: (§6)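 Mice dosed ip (dexamethasone in 10% ethanol in saline) 40 min before intraplantar CFA; paw skin removed under terminal halothane anesthesia, homogenized 100 mg/mL in PBS with 0.4 M NaCl, 0.05% Tween 20 and protease inhibitors, centrifuged 3000g 10 min, supernatant frozen −70 °C; cytokine by ELISA as pg/mL. n = 6; two-way ANOVA with Bonferroni.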

[17] = test system: Mus musculus; assay: Reduction in IL1-beta level in Swiss Webster mouse 2 mg/kg, ip dosed 40 mins before CFA injection and measured 3 hrs post CFA stimulus by ELISA method; format: functional, organism-based; parameters: dose 2 mg/kg; conditions: at 2 mg/kg; outline: as §6

Structure (SMILES): CN1C(=O)CN=C(c2ccccc2)c2cc(Cl)ccc21 [DIAZEPAM]
- Activity [1]: Toxic
- Activity [2]: Toxic

Structure (SMILES): C[C@]12C(=O)C=CC=C1[C@@H](O)C[C@@H]1[C@@H]2CC[C@@]2(O)C(=O)O[C@@]3(C)[C@H]4C[C@]5(C)[C@@H](CO[C@@]16O[C@]23[C@H]5C6=O)C(=O)O4 [PHYSALIN G]
- inhibition [3]: Dose-dependent effect
- inhibition [4]: Active
- inhibition [5]: Active
- Activity [6]: Non-toxic
- Activity [7]: Non-toxic
- inhibition [8]: inactive
- inhibition [9]: inactive
- Activity [10]: Active
- Activity [11]: Active

Structure (SMILES): C[C@@]12C[C@H]3OC(=O)[C@@H]1CO[C@@]14O[C@]5([C@H]2C1=O)[C@@](O)(CC[C@H]1[C@H]4C[C@@H](O)[C@@]2(O)CC=CC(=O)[C@]12C)C(=O)O[C@@]35C [PHYSALIN D]
- inhibition [3]: Dose-dependent effect
- inhibition [12]: Active
- Activity [6]: Non-toxic
- Activity [7]: Non-toxic
- inhibition [8]: inactive
- inhibition [9]: inactive
- Activity [13]: Active

Structure (SMILES): C[C@@H]1C[C@H]2[C@@H]3CCC4=CC(=O)C=C[C@]4(C)[C@@]3(F)[C@@H](O)C[C@]2(C)[C@@]1(O)C(=O)CO
- inhibition [14]: Active
- inhibition [15]: Active
- inhibition [16]: Active
- inhibition [17]: Active
